Measured values: ChEMBL document CHEMBL2150901, “Synthesis and biological activity of tricyclic cycloalkylimidazo-, pyrimido- and diazepinopurinediones” (Eur J Med Chem, 2011)
The source made the active and inactive calls. The calls are words filed in the database; no cut-off is given here.

Tests used:
[1] = biological target: T1, Adenosine receptor A1 (Rattus norvegicus, UniProt P25099); assay: Displacement of [3H]CCPA from adenosine A1 receptor in rat brain cortical membrane; assay type: cell membranes
T1 sequence (P25099 whole entry): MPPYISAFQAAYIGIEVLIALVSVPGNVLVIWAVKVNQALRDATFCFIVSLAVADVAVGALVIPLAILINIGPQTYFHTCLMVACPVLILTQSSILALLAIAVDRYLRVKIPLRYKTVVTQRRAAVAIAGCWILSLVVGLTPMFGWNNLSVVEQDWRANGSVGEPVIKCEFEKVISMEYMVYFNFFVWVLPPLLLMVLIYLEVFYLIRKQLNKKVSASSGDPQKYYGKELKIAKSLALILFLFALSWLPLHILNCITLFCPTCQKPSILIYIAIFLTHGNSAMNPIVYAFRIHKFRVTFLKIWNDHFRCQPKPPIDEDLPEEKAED

[2] = test system: Mus musculus; assay: Anticonvulsant activity in F1 albino mouse assessed as protection against subcutaneous pentylenetetrazole-induced seizures at 300 mg/kg, ip after 1 hr; assay type: functional, organism-based; parameters: dose 300 mg/kg
Procedure, shortened: (§1)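 Male albino F-1 mice (18–25 g), groups of 1–5 (rotorod 2–8). Compound given ip as a suspension in 0.5% methylcellulose at 30, 100 and 300 mg/kg. Seizures by maximal electroshock or subcutaneous pentylenetetrazole; neurotoxicity by rotorod. Read at 0.5 and 4 h, with some at 0.25, 1 and 2 h. Value is the minimum active dose, with protected (or toxic)/tested animals.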

[3] = test system: Mus musculus; assay: Anticonvulsant activity in F1 albino mouse assessed as protection against maximal electroshock-induced seizures at 300 mg/kg, ip after 4 hrs; assay type: functional, organism-based; parameters: dose 300 mg/kg; procedure, shortened: as §1
[4] = species on record: Rattus norvegicus; assay: Selectivity ratio of Ki for adenosine A1 receptor in rat brain cortical membrane to Ki for adenosine A2A receptor in rat brain striatal membrane; assay type: cell membranes
Procedure, shortened: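 Ki ratios from radioligand competition binding. Rat A1 used brain cortical membranes and rat A2A used brain striatal membranes. Human A1 and A2A used membranes of CHO cells expressing the receptors. A1 radioligand [³H]CCPA; A2A radioligand [³H]MSX-2. Potent compounds were tested at 6–7 concentrations spanning 3 orders of magnitude.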

[5] = test system: Mus musculus; assay: Neurotoxicity in F1 albino mouse assessed as minimal motor impairment at 300 mg/kg, ip after 0.25 hrs by rotorod test; assay type: toxicity, organism-based; parameters: dose 300 mg/kg, route intraperitoneal; conditions: in vivo; procedure, shortened: as §1
[6] = test system: Mus musculus; assay: Anticonvulsant activity in F1 albino mouse assessed as protection against subcutaneous pentylenetetrazole-induced seizures at 300 mg/kg, ip after 0.25 hrs; assay type: functional, organism-based; parameters: dose 300 mg/kg; procedure, shortened: as §1
[7] = biological target: Adenosine receptor A2a (Rattus norvegicus, UniProt P30543); assay: Displacement of [3H]MSX-2 from adenosine A2A receptor in rat brain striatal membrane; assay type: cell membranes
[8] = test system: Mus musculus; assay: Neurotoxicity in F1 albino mouse assessed as minimal motor impairment at 300 mg/kg, ip after 0.5 hrs by rotorod test; assay type: toxicity, organism-based; parameters: dose 300 mg/kg, route intraperitoneal; conditions: in vivo; procedure, shortened: as §1
[9] = test system: Mus musculus; assay: Neurotoxicity in F1 albino mouse assessed as minimal motor impairment at 300 mg/kg, ip after 1 hr by rotorod test; assay type: toxicity, organism-based; parameters: dose 300 mg/kg, route intraperitoneal; conditions: in vivo; procedure, shortened: as §1
[10] = test system: Mus musculus; assay: Anticonvulsant activity in F1 albino mouse assessed as protection against maximal electroshock-induced seizures at 300 mg/kg, ip after 1 hr; assay type: functional, organism-based; parameters: dose 300 mg/kg; procedure, shortened: as §1
[11] = test system: Mus musculus; assay: Anticonvulsant activity in F1 albino mouse assessed as protection against maximal electroshock-induced seizures at 300 mg/kg, ip after 0.5 hrs; assay type: functional, organism-based; parameters: dose 300 mg/kg; procedure, shortened: as §1
[12] = test system: Mus musculus; assay: Anticonvulsant activity in F1 albino mouse assessed as protection against subcutaneous pentylenetetrazole-induced seizures at 300 mg/kg, ip after 4 hrs; assay type: functional, organism-based; parameters: dose 300 mg/kg; procedure, shortened: as §1
[13] = test system: Mus musculus; assay: Anticonvulsant activity in F1 albino mouse assessed as protection against maximal electroshock-induced seizures at 300 mg/kg, ip after 0.25 hrs; assay type: functional, organism-based; parameters: dose 300 mg/kg; procedure, shortened: as §1
[14] = test system: Mus musculus; assay: Neurotoxicity in F1 albino mouse assessed as minimal motor impairment at 300 mg/kg, ip after 4 hrs by rotorod test; assay type: toxicity, organism-based; parameters: dose 300 mg/kg, route intraperitoneal; conditions: in vivo; procedure, shortened: as §1
[15] = test system: Mus musculus; assay: Anticonvulsant activity in F1 albino mouse assessed as protection against subcutaneous pentylenetetrazole-induced seizures at 300 mg/kg, ip after 0.5 hrs; assay type: functional, organism-based; parameters: dose 300 mg/kg; procedure, shortened: as §1
[16] = biological target: T2, Adenosine receptor A1 (Rattus norvegicus) (UniProt P25099); assay: Displacement of [3H]CCPA from adenosine A1 receptor in rat brain cortical membrane at 25 uM; assay type: cell membranes
T2 sequence (whole entry): T1 sequence (P25099 whole entry)

Sequence of Adenosine receptor A2a (P30543 whole entry): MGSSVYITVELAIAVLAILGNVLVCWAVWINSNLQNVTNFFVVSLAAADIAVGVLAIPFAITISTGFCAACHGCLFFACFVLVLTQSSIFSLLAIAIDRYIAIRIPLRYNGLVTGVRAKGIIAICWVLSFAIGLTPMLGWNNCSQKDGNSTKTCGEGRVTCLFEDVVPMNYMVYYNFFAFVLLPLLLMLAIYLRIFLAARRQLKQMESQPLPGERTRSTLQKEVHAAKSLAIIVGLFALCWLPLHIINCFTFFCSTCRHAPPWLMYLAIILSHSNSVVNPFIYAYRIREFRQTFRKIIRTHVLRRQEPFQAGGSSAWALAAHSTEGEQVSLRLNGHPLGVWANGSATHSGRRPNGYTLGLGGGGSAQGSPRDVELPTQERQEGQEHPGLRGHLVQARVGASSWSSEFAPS

Structure (SMILES) | Ki [1] [µM] | Ratio Ki [4] | Ki [7] [nM] | inhibition [16] [%] | Activity [2] | Activity [3] | Activity [5] | Activity [6] | Activity [8] | Activity [9] | Activity [10] | Activity [11] | Activity [12] | Activity [13] | Activity [14] | Activity [15]
CC(C1CCCCC1)N1CCCn2c1nc1c2c(=O)n(C)c(=O)n1C (racemic) | 7.58 | 6 | 1240 | – | inactive | inactive | Non-toxic | inactive | Non-toxic | Non-toxic | inactive | inactive | inactive | inactive | Non-toxic | inactive
Cn1c(=O)c2c(nc3n2CCCCN3C2CCCCC2)n(C)c1=O | 2.13 | 1 | 2960 | – | inactive | inactive | Non-toxic | inactive | Non-toxic | Non-toxic | inactive | inactive | inactive | inactive | Non-toxic | inactive
CC1CCCCC1N1CCCn2c1nc1c2c(=O)n(C)c(=O)n1C (mixture of isomers) | > 25 | > 23 | 1080 | 31 | inactive | inactive | Non-toxic | inactive | Non-toxic | Non-toxic | inactive | inactive | inactive | inactive | Non-toxic | inactive
Cn1c(=O)c2c(nc3n2CCCN3C2CC2)n(C)c1=O | ≥ 25 | 20 | 1240 | 43 | inactive | inactive | Non-toxic | inactive | Toxic | Non-toxic | inactive | inactive | inactive | inactive | Non-toxic | inactive

The remaining molecules from weak to strong by Ki [1], led by results:

Ki [1] [µM] | Ratio Ki [4] | Ki [7] [nM] | inhibition [16] [%] | Structure (SMILES) | Activity [2] | Activity [3] | Activity [5] | Activity [6] | Activity [8] | Activity [9] | Activity [10] | Activity [11] | Activity [12] | Activity [13] | Activity [14] | Activity [15]
7.89 | 6 | 1300 | – | C[C@H](C1CCCCC1)N1CCCn2c1nc1c2c(=O)n(C)c(=O)n1C | inactive | inactive | Non-toxic | inactive | Non-toxic | Non-toxic | inactive | inactive | inactive | inactive | Non-toxic | inactive
5.06 | 4 | 1380 | – | Cn1c(=O)c2c(nc3n2CCCCN3C2CCCC2)n(C)c1=O | inactive | inactive | Non-toxic | inactive | Non-toxic | Non-toxic | inactive | inactive | inactive | inactive | Non-toxic | inactive
2.45 | 1 | 2020 | – | Cn1c(=O)c2c(nc3n2CCN3CCC2=CCCCC2)n(C)c1=O | inactive | inactive | Non-toxic | inactive | Non-toxic | Non-toxic | inactive | inactive | inactive | inactive | Toxic | inactive
